Test results published in PMC4779681 (Journal of immunology (Baltimore, Md. : 1950), 2016).

Tests used:
[1] = test system: OT-I T cells; test: OT-I primary effector and memory populations after LM-OVA APL infection; assay type: in vivo, mouse; conditions: for Memory OT-I cells (frequency/number) in pooled secondary lymphoid organs: LM-N4 OVA or LM-V4 OVA infection, week 4-5 post infection, Thy1.1 enrichment; for CD45RB^hi frequency, primary effectors: OT-I in blood, day 7 post LM infection; for CD45RB^hi frequency, memory cells: OT-I in secondary lymphoid tissue, 4 weeks post LM infection; for IL-2 expression by primary effectors: day 7 primary effectors; for Memory phenotype markers CD44, CD127, CD69, Granzyme B: memory OT-I cells primed by LM-OVA APL
Method in brief: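 OT-I donor cells (1.0 × 10⁴, Thy1.1⁺, in PBS) given i.v. to CD45.1⁺ male hosts; 10⁴ CFU LM-OVA APL i.p. 24 h later. Day 7: blood with RBC lysis, gated CD8⁺CD44^hiThy1.1⁺. Week 4 (day 28–35): spleen plus pooled LNs, anti-Thy1.1 PE/anti-PE bead enrichment. Cytokines by intracellular staining after 5 h at 37 C with 1 μM N4 OVA peptide plus GolgiPlug. Counts by counting beads.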

[2] = test system: OT-I T cells; assay type: in vivo, mouse; conditions: vs N4 OVA primed
Method in brief: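 Memory mice, OT-I-transferred and LM-infected, received full-thickness tail and ear skin grafts expressing N4 OVA on the dorsal thorax 5 weeks post infection. Draining LN OT-I cells were counted with counting beads on day 5 post graft. Fold expansion was taken from day 0 to day 5.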

[3] = test system: OT-I T cells; test: Secondary effectors after N4 OVA peptide footpad rechallenge; assay type: in vivo, mouse; conditions: for CD45RB^hi frequency, secondary effectors: N4 OVA peptide 10 μg per hind foot pad, draining popliteal LN, 5 days later; for CD62L^lo frequency, CD45RB^lo vs CD45RB^hi fraction: CD45RB^lo vs respective CD45RB^hi population
[4] = test system: OT-I T cells; test: In vitro OVA APL OT-I stimulation; assay type: cell-based, mouse; conditions: for hnRNPLL expression: OT-I cells primed with peptide 3 days in vitro (0.1 μM)
[5] = test system: OT-I T cells; conditions: between N4 and V4 OVA; cited from earlier work
[6] = test system: OT-I T cells; test: Sorted Q4 OVA primed OT-I cells transferred and rechallenged with N4 OVA peptide; assay type: in vivo, mouse; conditions: N4 OVA peptide rechallenge in naïve congenic hosts, day 5, p=0.0012
Method in brief: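 OT-I splenocytes (3×10⁶) were primed for 3 days with 0.1 μM Q4 OVA peptide, 0.1 μg/mL anti-CD28 and 10 ng/mL IL-2. Dead cells were removed, then cells were cultured overnight in 10 ng/mL IL-15. Live CD8⁺CD44^hiThy1.1⁺ cells were sorted into CD45RB^hi/lo, transferred to naïve congenic hosts and rechallenged with N4 OVA peptide. CD45RB was assessed 5 days later; 2–3 independent experiments.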

Sequence | Memory OT-I cells (frequency/number) in pooled secondary lymphoid organs [1] | CD45RB^hi frequency, primary effectors [1] [%] | CD45RB^hi frequency, memory cells [1] [%] | IL-2 expression by primary effectors [1] | Memory phenotype markers CD44, CD127, CD69, Granzyme B [1] | CD45RB^hi frequency, secondary effectors [3] [%] | CD62L^lo frequency, CD45RB^lo vs CD45RB^hi fraction ([3]; secondary effectors) | hnRNPLL expression [4] | other results
SIIVFEKL [V4 OVA] | 1.3×10^3±5.3×10^2 | 68.7±3.6 | 79.3±3.4 | similarly low levels of IL-2 | high levels of CD44 and CD127, and low levels of CD69 and Granzyme B | 19.6±1.96 | greater frequency | not induced | Fold lower frequency of CD8^+ OT-I effectors in blood vs N4 OVA priming ([1]; day 7 post LM infection (10^4 CFU i.p.), 10^4 OT-I transferred): ~ 80 fold; Fold lower frequency of memory OT-I cells vs N4 OVA priming ([1]; secondary lymphoid organs, memory, LM infection): 61 fold; Fold expansion of memory cells post graft ([2]; day 0 to day 5 post N4 OVA skin graft): greater fold expansion; Number of OT-I cells recovered in draining lymph nodes ([2]; day 5 post N4 OVA skin graft): fewer; PD-1 expression in CD45RB^lo fraction ([3]; secondary effectors): significantly upregulated; IL-2Rβ (CD122) expression ([3]; secondary effectors, CD45RB^lo vs CD45RB^hi): significantly lower; CD62L^lo frequency within CD45RB^lo population ([3]; secondary effectors, V4 OVA vs N4 OVA primed CD45RB^lo): slightly smaller frequency; IFN-γ^+ or TNF^+ frequency, CD45RB^lo vs CD45RB^hi ([3]; secondary effectors, high affinity rechallenge): did not possess greater frequencies; Loss of CD45RB^hi cells relative to resting memory ([3]; secondary effectors, vs N4 OVA primed): significantly greater; IL-2Rα (CD25) expression, CD45RB^lo cells ([3]; vs CD45RB^hi cells and N4 OVA primed CD45RB^lo cells): significantly higher levels; Range in relative functional avidity [5]: 680 fold
SIIQFEKL [Q4 OVA] | – | – | – | – | – | – | – | – | Proliferation of sorted CD45RB^hi vs CD45RB^lo cells [6]: proliferated to a significantly greater number
SIINFEKL [N4 OVA] | 8.0×10^4±3.3×10^4 | 48.9±2.2 | 54.7±6.76 | similarly low levels of IL-2 | high levels of CD44 and CD127, and low levels of CD69 and Granzyme B | 30.2±3.39 | greater frequency | increased | Nur77 and CD69 expression, CD45RB^hi vs CD45RB^lo cells ([4]; V4 OVA Tm cells restimulated 5 h with N4 OVA or OVA APL, 0.1 μM): significantly greater in CD45RB^hi cells
